This is an account of results in paper PMC3177973 (Biochemistry, 2011).

Experiment [1] concerns the target T1, α-synuclein (Homo sapiens, UniProt P37840). To be noted: similar effect as WW2; cited from earlier work.
The target in experiment [2] is T1, α-synuclein. Put plainly: TEM imaging of α-syn aggregation assays. The following applies: 2 molar equivalents; images after 16–24 hrs; AA = amorphous aggregates. It is filed as biochemical. In outline:
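Full-length 140-residue α-syn was expressed in E. coli BL21(DE3) and purified by anion exchange. It was used at 100 μM in 20 mM Tris-HCl pH 7.5, at 37 °C with vigorous stirring, with or without peptide. HFIP was added to 1.5 vol-% to start aggregation. After 16–24 h, a freshly agitated 5 μL aliquot was adsorbed on formvar/carbon-coated copper grids, negatively stained with 2% uranyl acetate and imaged by TEM.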

For experiment [3], the target named is T1, α-synuclein. Put plainly: α-syn aggregation assay, CD spectroscopy. It is filed as biochemical. To be noted: 2 molar equivalents; for β CD signal, % β, α-syn assay: at 16 h (no time printed for MrH3b); for Effect on course, onset or lag time of α-syn aggregation (in words): monitored by CD and ThT. The essentials:
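Recombinant full-length α-syn was expressed in E. coli BL21(DE3) and used at 100 μM in 20 mM Tris-HCl pH 7.5. Aggregation was started by HFIP addition (1.5 vol-% final) under continuous stirring at 37 °C, with or without inhibitor peptide and without ThT. Every 2–4 h, a 5 μL aliquot was diluted into 195 μL of 1.5% HFIP buffer (2.5 μM α-syn). Spectra were recorded in 0.1 cm cells to follow the random coil-to-β transition, corrected for inhibitor contribution.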

With `O=C(O[C@@H]1Cc2c(O)cc(O)cc2O[C@@H]1c1cc(O)c(O)c(O)c1)c1cc(O)c(O)c(O)c1` [EGCG, (−)-epigallocatechin-3-gallate], the “Excess of inhibitor required for non-amyloid α-syn aggregates” value in experiment [1] is 5 fold excess.
Consider Ac-KIVTSAK [ssMrH], for which the “Fibril Morphology (TEM), α-syn” value in experiment [2] is listed as “Normal”. In experiment [3], the “Time by which β CD signal appears, α-syn assay” value is reported as “β signal within 6 h, 100% 16 h hours”; the “β CD signal, % β, α-syn assay” value is reported as 100%; the “Effect on course, onset or lag time of α-syn aggregation (in words)” value was “no effects on the course of α-syn aggregation”.
With KKLTVWI [ssW], the “Fibril Morphology (TEM), α-syn” value in experiment [2] was “Normal + AA”. Also, the “β CD signal, α-syn assay (in words)” value in experiment [3] (100 μM α-syn, 1.5 vol-% HFIP) is given as “Helical at 4–6 hours 80 % β at 16 h”. Also, in experiment [3], the “β CD signal, % β, α-syn assay” value is on record as 80% and the “Effect on course, onset or lag time of α-syn aggregation (in words)” value was “delays aggregation (as monitored by CD)”.
